Results from ChEMBL document CHEMBL2203148, “Increased selectivity toward cytoplasmic versus mitochondrial ribosome confers improved efficiency of synthetic aminoglycosides in fixing damaged genes: a strategy for treatment of genetic diseases caused by nonsense mutations” (J Med Chem, 2012).
Values after ≈ are worked out from the molar mass of the structure shown. Counter-ions that a name gives are not always drawn. Active and inactive are the calls of the source. No cut-off for these calls is given here.

Key:
HFF = assay: Cytotoxicity against human HFF cells assessed as cell viability after 48 hrs by XTT based calorimetric assay relative to control
Method in brief: (§1)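 Cells seeded at 5,000/well in DMEM with 10% FBS and 1% glutamine at 37 °C, 5% CO₂; after overnight culture, graded aminoglycoside concentrations added for a further 48 hr. XTT viability read-out with 3 hr incubation by optical density, viability expressed relative to untreated cultures; LC50 fitted from concentration-response curves of at least three independent experiments.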

Ribosome [1] = assay: Inhibition of ribosome-mediated protein synthesis in rabbit reticulocytes after 60 mins by coupled transcription/translation assay; format: subcellular, Oryctolagus cuniculus
Method in brief: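 Eukaryotic inhibition used the TNT T7 Quick coupled transcription/translation system with T7 control luciferase DNA. Varied aminoglycoside concentrations were incubated with the 10 µl reaction at 30 °C for 60 min and ice-cooled 5 min. Samples were diluted in the same buffer and luminescence was read on adding luciferase reagent. IC50 was fitted from at least three independent experiments.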

[2] = Inhibition of ribosome S30 subunit-mediated protein synthesis in Escherichia coli after 60 mins by coupled transcription/translation assay
Method in brief: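 Prokaryotic coupled transcription/translation with a luciferase read-out. Varied aminoglycoside concentrations were incubated with the 10 µl reaction at 37°C for 60 min, then ice-cooled 5 min. Samples were diluted in tris-phosphate (25 mM, pH 7.8), DTT, CDTA, glycerol, Triton X-100 and BSA, and luminescence was read on adding luciferase reagent. IC50 was fitted from at least three independent experiments.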

Escherichia coli = assay: Antibacterial activity against Escherichia coli R477/100 by microdilution method; format: functional
Bacillus subtilis = assay: Antibacterial activity against Bacillus subtilis ATCC-6633 by double-microdilution method; format: functional, organism-based
[3] = Selectivity ratio of IC50 for ribosome-mediated protein synthesis in rabbit reticulocytes to IC50 for ribosome S30 subunit-mediated protein synthesis in Escherichia coli
Ribosome [4] = assay: Inhibition of ribosome-mediated translation of PCDH15 R3X nonsense mutant gene expressed in rabbit reticulocytes harboring p2luc plasmid after 16 hrs by dual luciferase reporter gene assay; format: subcellular; parameters: scale not given: the % may be the effect or the level left
Ribosome [5] = assay: Inhibition of ribosome-mediated translation of PCDH15 R245X nonsense mutant gene expressed in rabbit reticulocytes harboring p2luc plasmid after 16 hrs by dual luciferase reporter gene assay; format: subcellular; parameters: scale not given: the % may be the effect or the level left
Ribosome [6] = assay: Inhibition of ribosome-mediated translation of CFTR W1282X nonsense mutant gene expressed in rabbit reticulocytes harboring p2luc plasmid after 16 hrs by dual luciferase reporter gene assay; format: subcellular; parameters: scale not given: the % may be the effect or the level left
Ribosome [7] = assay: Inhibition of ribosome-mediated translation of CFTR G542X nonsense mutant gene expressed in rabbit reticulocytes harboring p2luc plasmid after 16 hrs by dual luciferase reporter gene assay; format: subcellular; parameters: scale not given: the % may be the effect or the level left
Ribosome [8] = assay: Inhibition of ribosome-mediated translation of DMD R3381X nonsense mutant gene expressed in rabbit reticulocytes harboring p2luc plasmid after 16 hrs by dual luciferase reporter gene assay; format: subcellular; parameters: scale not given: the % may be the effect or the level left
[9] = (§2) Cytotoxicity against human HEK293 cells assessed as cell viability after 48 hrs by XTT based calorimetric assay; conditions: HEK293 cells, read-out: LC50; method in brief: as §1
Ribosome [10] = assay: Inhibition of ribosome-mediated translation of IDUA Q70X nonsense mutant gene expressed in rabbit reticulocytes harboring p2luc plasmid after 16 hrs by dual luciferase reporter gene assay; format: subcellular; parameters: scale not given: the % may be the effect or the level left
[11] = molecular target: mitochondrial ribosome (Homo sapiens); assay: Inhibition of mitochondrial ribosome-mediated protein synthesis in human HeLa cells assessed as {35S]methionine incorporation by autoradiography
HEK293 = assay: as §2; conditions: hek293, 48 h, read-out: LC50 (the source's name); method in brief: as §1
HeLa = assay: Ratio of compound IC50 to gentamicin IC50 for inhibition of mitochondrial ribosome- protein synthesis in human HeLa cells; format: subcellular

Compound | Activity (HFF) | IC50 (Ribosome [1]) [µM] | IC50 [2] [µM] | MIC (Escherichia coli) [µM] | Activity (Bacillus subtilis) | Ratio IC50 [3] | Activity (Ribosome [4]) [%] | Activity (Ribosome [5]) [%] | Activity (Ribosome [6]) [%] | Activity (Ribosome [7]) [%] | Activity (Ribosome [8]) [%] | CC50 at 48 h [9] [µM] | Activity (Ribosome [10]) | IC50 [11] [µM] | CC50 (HEK293) [µM] | Ratio IC50 (HeLa)
CN[C@@H]1[C@@H](O)[C@@H](O[C@@H]2[C@@H](O)[C@H](O[C@H]3O[C@H]([C@@H](C)O)[C@@H](O)[C@H](O)[C@H]3N)[C@@H](N)C[C@H]2N)OC[C@]1(C)O.O=S(=O)(O)O [GENETICIN SULFATE SALT] | Non-toxic | 2 | 0.01 | 9 | Active |  |  |  |  |  |  |  |  |  |  | 
C[C@H](N)[C@H]1O[C@@H](O[C@@H]2[C@@H](O)[C@H](NC(=O)[C@@H](O)CCN)C[C@H](N)[C@H]2O[C@H]2O[C@H](CO)[C@@H](O)[C@H](O)[C@H]2N)[C@H](O)[C@@H]1O |  | 5.2 | 2.3 | 1070 (≈ 608 µg/mL) |  | 2.3 |  |  |  |  |  |  |  |  |  | 
C[C@H](N)[C@H]1O[C@@H](O[C@@H]2[C@@H](O)[C@H](N)C[C@H](N)[C@H]2O[C@H]2O[C@H]([C@@H](C)O)[C@@H](O)[C@H](O)[C@H]2N)[C@H](O)[C@@H]1O |  | 1.5 | 1.1 | 768 (≈ 371 µg/mL) |  | 1.3 | 50 | 50 | 50 | 50 | 50 | 5400 | 50% |  |  | 
NC[C@H]1O[C@@H](O[C@@H]2[C@@H](O)[C@H](N)C[C@H](N)[C@H]2O[C@H]2O[C@H](CO)[C@@H](O)[C@H](O)[C@H]2N)[C@H](O)[C@@H]1O |  | 31 | 0.5 | 790 (≈ 359 µg/mL) |  | 68 |  |  |  |  |  | 21900 |  |  |  | 
C[C@H](N)[C@H]1O[C@@H](O[C@@H]2[C@@H](O)[C@H](NC(=O)[C@@H](O)CCN)C[C@H](N)[C@H]2O[C@H]2O[C@H]([C@@H](C)O)[C@@H](O)[C@H](O)[C@H]2N)[C@H](O)[C@@H]1O |  | 0.7 | 1.8 | 384 (≈ 224 µg/mL) |  | 0.4 |  |  |  |  |  | 5100 |  |  |  | 
C[C@@H](N)[C@H]1O[C@@H](O[C@@H]2[C@@H](O)[C@H](N)C[C@H](N)[C@H]2O[C@H]2O[C@H]([C@@H](C)O)[C@@H](O)[C@H](O)[C@H]2N)[C@H](O)[C@@H]1O |  | 8 | 1.9 | 1540 (≈ 741 µg/mL) |  | 4.3 | 20 | 20 | 20 | 20 | 20 | 16500 | 20% |  |  | 
GENTAMICIN SULFATE [listing 1 of 2 here] |  | 62 |  |  |  |  |  |  |  |  |  |  |  | 26 | 2500 | 
GENTAMICIN SULFATE [listing 2 of 2 here] |  |  |  | 6 | Active | 2210 | 20 | 20 | 20 | 20 | 20 |  | 20% |  |  | 
NCC[C@H](O)C(=O)N[C@@H]1C[C@H](N)[C@@H](O[C@H]2O[C@H](CO)[C@@H](O)[C@H](O)[C@H]2N)[C@H](O[C@@H]2O[C@H](CN)[C@@H](O)[C@H]2O)[C@H]1O |  | 24 | 0.2 | 588 (≈ 327 µg/mL) |  | 151 |  |  |  |  |  | 5500 |  |  |  | 19
C[C@H](N)[C@H]1O[C@@H](O[C@@H]2[C@@H](O)[C@H](N)C[C@H](N)[C@H]2O[C@H]2O[C@H](CO)[C@@H](O)[C@H](O)[C@H]2N)[C@H](O)[C@@H]1O |  | 16 | 2 | 2660 (≈ 1250 µg/mL) |  | 7.9 |  |  |  |  |  |  |  |  |  | 
NC[C@@H]1O[C@H](O[C@H]2[C@@H](O)[C@H](O[C@@H]3[C@@H](O)[C@H](N)C[C@H](N)[C@H]3O[C@H]3O[C@H](CO)[C@@H](O)[C@H](O)[C@H]3N)O[C@@H]2CO)[C@H](N)[C@@H](O)[C@@H]1O [PAROMOMYCIN SULFATE] |  | 57 | 0.05 | 22 |  | 1120 |  |  |  |  |  |  |  |  |  | 
C[C@@H](O)[C@H]1O[C@H](O[C@H]2[C@H](O[C@@H]3O[C@H](CN)[C@@H](O)[C@H]3O)[C@@H](O)[C@H](NC(=O)[C@@H](O)CCN)C[C@@H]2N)[C@H](N)[C@@H](O)[C@@H]1O |  | 2.8 | 1 | 556 (≈ 317 µg/mL) |  | 2.9 | 50 | 50 | 50 | 50 | 50 | 5800 | 50% |  |  | 
C[C@@H](N)[C@H]1O[C@@H](O[C@@H]2[C@@H](O)[C@H](NC(=O)[C@@H](O)CCN)C[C@H](N)[C@H]2O[C@H]2O[C@H](CO)[C@@H](O)[C@H](O)[C@H]2N)[C@H](O)[C@@H]1O |  | 4.6 | 0.8 | 1060 (≈ 602 µg/mL) |  | 5.7 |  |  |  |  |  |  |  |  |  | 
C[C@@H](N)[C@H]1O[C@@H](O[C@@H]2[C@@H](O)[C@H](N)C[C@H](N)[C@H]2O[C@H]2O[C@H](CO)[C@@H](O)[C@H](O)[C@H]2N)[C@H](O)[C@@H]1O |  | 28 | 2.1 | 4990 (≈ 2340 µg/mL) |  | 13 |  |  |  |  |  |  |  |  |  | 
C[C@@H](N)[C@H]1O[C@@H](O[C@@H]2[C@@H](O)[C@H](NC(=O)[C@@H](O)CCN)C[C@H](N)[C@H]2O[C@H]2O[C@H]([C@@H](C)O)[C@@H](O)[C@H](O)[C@H]2N)[C@H](O)[C@@H]1O |  | 0.9 | 1.8 | 384 (≈ 224 µg/mL) |  | 0.5 |  |  |  |  |  | 5400 | Dose-dependent effect |  |  | 
C[C@@H](O)[C@H]1O[C@H](O[C@H]2[C@H](O[C@@H]3O[C@H](CN)[C@@H](O)[C@H]3O)[C@@H](O)[C@H](N)C[C@@H]2N)[C@H](N)[C@@H](O)[C@@H]1O |  |  | 1.1 |  |  | 15 | 20 | 20 | 20 | 20 | 20 | 22200 | 20% |  |  | 
